Laboratory results as given in ChEMBL document CHEMBL1130251, “Enzymatic properties of the unnatural beta-L-enantiomers of 2',3'-dideoxyadenosine and 2',3'-didehydro-2',3'-dideoxyadenosine” (J Med Chem, 1997).

Legend:
[1] = test system: Nc1ncnc2c1ncn2[C@H]1C=C[C@@H](CO)O1; test: Inhibitory activity against human deoxycytidine kinase
Method in brief: (§1)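 Recombinant human deoxycytidine kinase (expressed in E. coli, purified) at 37 °C. Monophosphate formation measured by C-18 HPLC. Km and Vm from Lineweaver–Burk plots.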

[2] = test system: Nc1ncnc2c1ncn2[C@H]1CC[C@@H](CO)O1; test: Inhibitory activity against Cytidine Kinase; method in brief: as §1
[3] = Inhibitory activity against purine nucleoside phosphorylases from human blood and calf spleen; NS, NI/Ino=nonsubstrate, noninhibitor/inhibitor; type: tissue-based
Method in brief: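 Purine nucleoside phosphorylase from calf spleen (0.18 unit·mL⁻¹) or human blood (9 units·mL⁻¹) at 37 °C in 50 mM phosphate pH 7.5. Substrate tests used 50 μM nucleoside. Inhibition used 40 μM inosine with 100 μM test compound. Reaction media were analysed by C-18 HPLC.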

[4] = target: T1, Adenosine deaminase (Bos taurus) (UniProt P56658); test: Inhibitory activity against bovine adenosine deaminase; very weak substrate or inhibitor
T1 sequence (whole entry): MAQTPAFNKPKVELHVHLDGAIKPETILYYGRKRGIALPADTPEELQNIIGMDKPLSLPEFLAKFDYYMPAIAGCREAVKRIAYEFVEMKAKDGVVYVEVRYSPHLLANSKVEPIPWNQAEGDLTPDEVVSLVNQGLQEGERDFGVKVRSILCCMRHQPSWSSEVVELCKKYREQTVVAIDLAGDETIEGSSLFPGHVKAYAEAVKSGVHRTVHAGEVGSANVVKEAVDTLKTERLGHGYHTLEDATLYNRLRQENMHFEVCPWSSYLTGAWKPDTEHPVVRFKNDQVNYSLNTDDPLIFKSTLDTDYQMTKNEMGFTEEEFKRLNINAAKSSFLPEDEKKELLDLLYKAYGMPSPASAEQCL
Method in brief: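 Adenosine deaminase (calf intestinal mucosa, type VIII) at 37 °C in 50 mM phosphate pH 7.5. Substrate tests used 20–80 μM nucleoside and 0.01–1 unit enzyme, with HPLC product analysis. Inhibition was read by UV spectrometry with adenosine 20–100 μM. Ki was taken from Lineweaver–Burk plots assuming competitive inhibition.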

Deoxycytidine kinase (Homo sapiens), P27707, sequence (P27707 whole entry): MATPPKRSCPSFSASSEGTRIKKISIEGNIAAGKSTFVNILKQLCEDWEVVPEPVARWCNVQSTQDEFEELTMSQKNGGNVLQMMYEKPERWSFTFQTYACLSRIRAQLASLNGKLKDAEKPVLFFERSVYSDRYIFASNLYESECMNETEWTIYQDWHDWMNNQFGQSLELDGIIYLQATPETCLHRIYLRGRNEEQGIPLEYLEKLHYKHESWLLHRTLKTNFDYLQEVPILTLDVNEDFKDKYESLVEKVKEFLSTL

| Km [3] | inhibition [4] | Compound | Km [1] [µM] | Km [2] [µM] |
| --- | --- | --- | --- | --- |
| – | – | Deoxycytidine kinase (Homo sapiens), P27707 | 620 | 220 |
| NS, NI/Ino | very weak substrate or inhibitor | Nc1ncnc2c1ncn2[C@H]1C=C[C@@H](CO)O1 | – | – |
| NS, NI/Ino | – | Nc1ncnc2c1ncn2[C@H]1CC[C@@H](CO)O1 | – | – |
